The source made the active and inactive calls.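 The calls were made as follows, unless noted: active = viability at or under a set limit in both replicates, limit being median viability minus 3 SD (cut at about 48% in these data, passing the limit was not always enough); inconclusive = at or under the limit in just one replicate; inactive = at or above the limit in both replicates.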
Assays:
[1] = reduced viability of SK-BR-3 breast cancer cells – cell-based, 24 h, human, pilot screen (AID 572;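 active = viability at or below 10% of carrier control in both of two separate runs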;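 also: compound exposure lasted between 18 and 24 h rather than exactly 24 h; 100% = carrier-treated control wells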); settings: SK-BR-3 viability, CellTiter-Glo luminescence, at 10 µM, stronger effect = lower value
[2] = HUVEC growth inhibition – cell-based, human, primary screen (AID 575;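 active = viability at or below 30% in both replicate assays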;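 also: 100% = median of untreated cell wells with 0.1% DMSO on each plate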); settings: HUVEC proliferation, CellTiter-Glo luminescence, 72 h; at 10 µM; stronger effect = lower value
Summary of the method: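 Assay system: Primary human umbilical vein endothelial cells | Quantity: 1250 cells per well | Medium: Supplemented EBM, 2% fetal bovine serum | Detection: CellTiter-Glo luminescence measuring cellular ATP | Read-out: % viability vs DMSO wells | Plate: Collagen-coated 384-well format | Times: 72 h exposure, 37 °C, 5% CO2, 30 min RT equilibration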

[3] = H69AR cell proliferation blockers – human, duplicate replicates, primary screen (AID 580); settings: H69AR lung tumor cells viability, ATP luminescence, 72 h; at 10 µM; stronger effect = lower value;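 also: 100% = mean luminescence of untreated wells and 0% = no signal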
[4] = MRP1 drug-resistance reversers in H69AR cells – cell-based, doxorubicin co-treatment, pilot screen (AID 601;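 active = viability loss from added drug above about 55%, and viability with drug at most 40%, in both replicates, limit read from the data, passing the limit was not always enough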); settings: CellTiter-Glo, 72 h, at 10 µM; for differential viability (reversal): stronger effect = higher value
[5] = yeast transport mutant growth inhibition pilot in 384-well plates, post-Golgi transport modulator project (AID 636; in the data active = inhibition above about 31%); settings: absorbance 615 nm, about 18 h, stronger effect = higher value
[6] = growth suppression of yeast trafficking mutant, preliminary HTS, modulators of trafficking downstream of Golgi apparatus project, 1536-format plate, OD 615 nm (AID 637; in the data active = inhibition above about 30%); settings: yeast transport mutant growth, absorbance 615 nm, 18 h; stronger effect = higher value
[7] = H69AR cells + 2 uM doxorubicin, measured here: viability with 2 uM doxorubicin, stronger effect = lower value
[8] = H69AR cells, compound alone cytotoxicity

Row | Structure (SMILES) | viability [1] | viability [2] | viability [3] | differential viability (reversal) ([4]; H69AR cells + 2 uM doxorubicin) | viability [4, 7] [%] | viability [4, 8] [%] | inhibition [5] | inhibition [6]
1 | CCn1cc(C(=O)NCc2ccco2)c(=O)c2cc(F)c(N3CCN(C(=O)c4ccco4)CC3)cc21 | 94% (inactive) | 62.4% (inactive) | 58.6% (inactive) | 40.8% (inactive) | 17.7 | 58.6 | -7.4% (inactive) | -1.45% (inactive)
2 | CC(CN1c2ccccc2Sc2ccccc21)N(C)C (configuration not stated) | 88% (inactive) | 62.9% (inactive) | 92.2% (inactive) | 4.55% (inactive) | 87.7 | 92.2 | -2.73% (inactive) | -1.67% (inactive)
3 | COC(=O)C1(C)NC(c2cccs2)C2C(=O)N(c3ccccc3F)C(=O)C21 (configuration not stated) | 80% (inactive) | 96.3% (inactive) | 99.3% (inactive) | 4.93% (inactive) | 94.4 | 99.3 | -0.27% (inactive) | -0.48% (inactive)
4 | CCCN1Cc2cccc(C(=O)NCc3cccs3)c2C1=O | 86% (inactive) | 111% (inactive) | 90.6% (inactive) | -0.255% (inactive) | 90.8 | 90.6 | -6% (inactive) | -1.45% (inactive)
5 | COC(=O)c1ccc2c(c1)nc(C)n2CCO | 104% (inactive) | 118% (inactive) | 99.4% (inactive) | 9.26% (inactive) | 90.1 | 99.4 | -3.78% (inactive) | -2% (inactive)
6 | Cc1ccc2nc(C(F)(F)F)c(C#N)c(N)c2c1 | 50% (inactive) | 78.9% (inactive) | 71.3% (inactive) | -43.8% (inactive) | 115 | 71.3 | -4.38% (inactive) | 6.55% (inactive)
7 | Clc1ccc(Cl)c(-c2nn3c(Cn4cnc5ccccc54)nnc3s2)c1 | 78% (inactive) | 98.5% (inactive) | 102% (inactive) | 6.11% (inactive) | 96 | 102 | -6.3% (inactive) | -0.18% (inactive)
8 | CC(CCc1ccccc1)NCC(O)c1ccc(O)c(C(N)=O)c1 (configuration not stated) | 94% (inactive) | 104% (inactive) | 93.8% (inactive) | 1.8% (inactive) | 92 | 93.8 | 1.17% (inactive) | -3.17% (inactive)
9 | Cc1cc(=O)c2n(Cc3ccccc3Cl)nc[n+]2[nH]1 | 115% (inactive) | 100% (inactive) | 97.1% (inactive) | 8.77% (inactive) | 88.3 | 97.1 | -4.4% (inactive) | 0% (inactive)
10 | CC(C)Oc1cc2oc(=O)c3c(c2cc1Cl)CCC3 | 66% (inactive) | 99% (inactive) | 98.2% (inactive) | 19.7% (inactive) | 78.6 | 98.2 | -7.4% (inactive) | 0.97% (inactive)
11 | Cc1cc(NC(=O)CSc2nc(CCC3CCCC3)nc3ccccc23)no1 | 92% (inactive) | 92.2% (inactive) | 22.3% (active) | -1.14% (inactive) | 23.4 | 22.3 | -2.86% (inactive) | -5.08% (inactive)
12 | CN(C(=O)C1CCOC1)c1nnc(-c2cccnc2)s1 (configuration not stated) | 92% (inactive) | 101% (inactive) | 88.5% (inactive) | 4.19% (inactive) | 84.3 | 88.5 | -1.23% (inactive) | 19.4% (inactive)
13 | O=C(Cn1cnc2c(cnn2-c2ccccc2)c1=O)NCCc1ccccc1 | 102% (inactive) | 91.6% (inactive) | 91.8% (inactive) | 0.99% (inactive) | 90.8 | 91.8 | -4.68% (inactive) | -5.74% (inactive)
14 | N#CCc1nc2c3c4c(sc3ncn2n1)CCCC4 | 112% (inactive) | 23.6% (active) | 86.4% (inactive) | 8.27% (inactive) | 78.1 | 86.4 | -5.54% (inactive) | 0.36% (inactive)
15 | O=C(NCc1cccs1)c1cc2c(s1)CS(=O)(=O)C2 | 116% (inactive) | 101% (inactive) | 98.1% (inactive) | 4.27% (inactive) | 93.8 | 98.1 | -4% (inactive) | -1.64% (inactive)
16 | COc1ccccc1OCc1ccc(C(=O)N2CCN(C(=O)c3ccco3)CC2)cc1 | 116% (inactive) | 111% (inactive) | 99.2% (inactive) | 5.35% (inactive) | 93.9 | 99.2 | -4.13% (inactive) | -9.82% (inactive)
17 | O=C(Nc1ncc2c(n1)CC(c1ccccc1)CC2=O)c1ccco1 (configuration not stated) | 102% (inactive) | 98.3% (inactive) | 81.8% (inactive) | 5.16% (inactive) | 76.7 | 81.8 | -5.21% (inactive) | -0.16% (inactive)

Row | Structure (SMILES) | viability [1] | viability [2] | viability [3] | differential viability (reversal) ([4]; H69AR cells + 2 uM doxorubicin) | viability [4, 7] [%] | viability [4, 8] [%] | inhibition [5] | inhibition [6]
18 | Fc1cccc(Cl)c1Cn1nnc2c(NCc3ccccn3)ncnc21 | 76% (inactive) | 92.9% (inactive) | 105% (inactive) | 14.2% (inactive) | 91.1 | 105 | -4.66% (inactive) | -4.84% (inactive)
19 | Cc1occc1-c1nc(-c2ccncc2)no1 | 79% (inactive) | 83.2% (inactive) | 95.4% (inactive) | 2.9% (inactive) | 92.5 | 95.4 | 0.96% (inactive) | -8.87% (inactive)
20 | c1ccc2oc(SCc3cn4ccccc4n3)nc2c1 | 91% (inactive) | 93.3% (inactive) | 95% (inactive) | 9.37% (inactive) | 85.6 | 95 | -1.43% (inactive) | -1.48% (inactive)
21 | COC(=O)c1c(NC(=O)CSc2nnnn2C)sc(C)c1C | 96% (inactive) | 84.9% (inactive) | 92.5% (inactive) | 4.44% (inactive) | 88.1 | 92.5 | 0.14% (inactive) | -2% (inactive)
22 | CCC(CC)C1C(C#N)=C(N)Oc2n[nH]c(C)c21 (configuration not stated) | 85% (inactive) | 91.9% (inactive) | 24.9% (active) | -44.6% (inactive) | 69.6 | 24.9 | -6.22% (inactive) | -0.18% (inactive)
23 | CCOc1ccc(CCNc2nc3c(c(=O)n(C)c(=O)n3C)n2CC)cc1OCC | 108% (inactive) | 101% (inactive) | 88.9% (inactive) | 1.88% (inactive) | 87 | 88.9 | -1.73% (inactive) | 3.27% (inactive)
24 | CN(Cc1ccccc1)C(=O)c1ccccc1NC(=O)c1ccco1 | 94% (inactive) | 104% (inactive) | 101% (inactive) | 13.5% (inactive) | 87.1 | 101 | -1.76% (inactive) | -2.55% (inactive)
25 | CCc1noc(C)c1C(=O)NCCc1ccc(OC)c(OC)c1 | 87% (inactive) | 104% (inactive) | 104% (inactive) | 16.7% (inactive) | 87 | 104 | -8.49% (inactive) | 2.58% (inactive)
26 | Cc1ccc(S(=O)(=O)N2CCN(C(=O)c3cc(=O)[nH]c4ccccc34)CC2)c(C)c1 | 66% (inactive) | 82.8% (inactive) | 83.3% (inactive) | 3.45% (inactive) | 79.8 | 83.3 | -9.04% (inactive) | 2.74% (inactive)
27 | COC(=O)c1sc(S(=O)(=O)N2CCN(c3ccccc3)CC2)c(C(=O)OC)c1C | 69% (inactive) | 96.1% (inactive) | 85.6% (inactive) | -1.87% (inactive) | 87.5 | 85.6 | -8.63% (inactive) | 4% (inactive)
28 | COc1cccc(NC(=O)N(Cc2ccco2)C(C)c2cccs2)c1 (configuration not stated) | 92% (inactive) | 88.9% (inactive) | 89.8% (inactive) | 16.8% (inactive) | 73 | 89.8 | -0.52% (inactive) | -4.1% (inactive)
29 | Cn1cc(C(=O)NC2CCCCCCC2)c(=O)c2cc(S(=O)(=O)N3CCCC3)ccc21 | 76.5% (inactive) | 79.8% (inactive) | 90.9% (inactive) | 0.325% (inactive) | 90.6 | 90.9 | -5.95% (inactive) | -4.67% (inactive)
30 | O=C(NCc1ccco1)c1cc2sccc2n1Cc1ccccc1 | 131% (inactive) | 97.3% (inactive) | 71.2% (inactive) | -18.5% (inactive) | 89.7 | 71.2 | 3.01% (inactive) | 14.2% (inactive)
31 | O=C(Nc1cc(C(=O)N2CCCC2)ccc1N1CCCC1)c1ccccc1F | 108% (inactive) | 119% (inactive) | 101% (inactive) | 8.93% (inactive) | 92 | 101 | -8.13% (inactive) | -3.64% (inactive)
32 | C=CCn1c(SCC(=O)Nc2ccc3c(c2)OCO3)nc2ccccc2c1=O | 73% (inactive) | 83.9% (inactive) | 84.2% (inactive) | 2.04% (inactive) | 82.1 | 84.2 | -3.84% (inactive) | -1.27% (inactive)
33 | Cn1nc(CC(=O)Nc2ccc(N3CCN(C(=O)OC(C)(C)C)CC3)cc2)c2ccccc2c1=O | 84% (inactive) | 9.25% (active) | 1.72% (active) | -3.22% (inactive) | 4.94 | 1.72 | -1.82% (inactive) | -4.26% (inactive)
34 | CCCn1nnc(NCc2ccc(OCc3cccs3)c(OC)c2)n1 | 88% (inactive) | 106% (inactive) | 96.5% (inactive) | 1.02% (inactive) | 95.5 | 96.5 | -6.44% (inactive) | 2.36% (inactive)
